According to ChEMBL document CHEMBL3232906, “2-Amino-3-(phenylsulfanyl)norbornane-2-carboxylate: an appealing scaffold for the design of Rac1-Tiam1 protein-protein interaction inhibitors” (J Med Chem, 2014):
Active and inactive are the calls of the source. The rule behind the calls is not given here.

Legend:
[1] = target: T1, Ras-related C3 botulinum toxin substrate 1/T-lymphoma invasion and metastasis-inducing protein 1 (Homo sapiens, UniProt P63000+Q13009); test: Inhibition of Rac1-Tiam1 interaction in human smooth muscle cells assessed as reduction of PDGF-BB stimulated GTP bound Rac1 level at 10 uM preincubated for 4 hrs followed by PDGF-BB stimulation measured after 2 mins by G-LISA assay relative to control; assay type: cell-based
How it was run: (§1)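 Cultured human aortic SMCs seeded at 2 × 10^5/35 mm dish in DMEM + 10% FCS, switched after 24 h to 0.4% FCS for 48 h. Compounds (DMSO stocks) added at 10 μM final for 4 h, then PDGF-BB 20 ng/mL for 2 min. Lysates analysed by G-LISA (RBD-coated plate, antibody/HRP detection) for Rac1–GTP or RhoA–GTP. Mean ± SD of triplicates.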

[2] = target: Transforming protein RhoA (Homo sapiens) (UniProt P61586); test: Activation of RhoA in human smooth muscle cells assessed as PDGF-BB stimulated GTP bound protein level at 10 uM preincubated for 4 hrs followed by PDGF-BB stimulation measured after 2 mins by G-LISA assay; assay type: cell-based; how it was run: as §1
Transforming protein RhoA (Homo sapiens), sequence (P61586 whole entry): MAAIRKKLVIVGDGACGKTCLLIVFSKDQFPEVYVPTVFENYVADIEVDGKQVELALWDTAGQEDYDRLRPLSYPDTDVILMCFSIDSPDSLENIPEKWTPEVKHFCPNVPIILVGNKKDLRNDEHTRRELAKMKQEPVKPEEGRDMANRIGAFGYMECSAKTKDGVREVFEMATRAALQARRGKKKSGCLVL

[3] = target: T1, Ras-related C3 botulinum toxin substrate 1/T-lymphoma invasion and metastasis-inducing protein 1; test: Inhibition of Rac1-Tiam1 interaction in human smooth muscle cells assessed as reduction of PDGF-BB stimulated GTP bound Rac1 level preincubated for 4 hrs followed by PDGF-BB stimulation measured after 2 mins by G-LISA assay; assay type: cell-based
How it was run: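 SMCs serum-starved (0.4% FCS, 48 h) after seeding at 2 × 10^5/35 mm dish, treated 4 h with compound at 1, 2.5, 5 and 10 μM final, then stimulated with PDGF-BB 20 ng/mL for 2 min. Rac1–GTP in lysates read by G-LISA (Rac1-RBD plate, primary antibody plus HRP secondary). IC50 from concentration–response; triplicates, mean ± SD.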

[4] = species: Homo sapiens; test: Antimigratory activity against human smooth muscle cells assessed as inhibition of PDGF-BB-induced cell motility at 10 uM measured for 16 hrs by video microscopic analysis; assay type: functional, cell-based
How it was run: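 SMCs seeded at 2 × 10^4 per well of 24-well tray in DMEM + 10% FCS, moved to 0.4% FCS for 48 h. Compound added at 10 μM final together with PDGF-BB 20 ng/mL. Time-lapse video microscopy at 37 °C for 16 h; cells manually tracked and distance covered measured for 10 cells per condition from three independent experiments, mean ± SD.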

With `CCOC(=O)[C@]1(N)[C@@H]2C[C@@H](C[C@H]2c2cccc(Nc3ccc(N)cc3)c2)[C@@H]1Sc1ccccc1` (relative stereo) the inhibition [1] was 75%, the Activity [2] was “Active” and the IC50 [3] was 2500 nM. The inhibition [3] was “Dose-dependent effect” and the inhibition [4] was “Active”.

With `CCOC(=O)[C@]1(N)[C@@H]2C[C@@H]([C@@H](c3cccc(Nc4ccc(N)cc4)c3)C2)[C@H]1Sc1ccccc1` (relative stereo) the inhibition [1] was “Active” and the Activity [2] was “Active”.

In the case of `CCOC(=O)[C@]1(N)[C@@H]2C[C@@H]([C@@H](c3cccc(Nc4ccc(N)cc4)c3)C2)[C@@H]1Sc1ccccc1` (relative stereo), the inhibition [1] is reported as “Active” and the Activity [2] is reported as “Active”.

`CCOC(=O)[C@@]1(N)[C@@H]2C[C@@H](C[C@H]2c2cccc(Nc3ccc(N)cc3)c2)[C@@H]1Sc1ccccc1` (relative stereo) was tested, and the inhibition [1] was “Active” and the Activity [2] was “Active”.

`CCOC(=O)[C@@]1(N)[C@@H]2C[C@@H]([C@@H](c3cccc(Nc4ccc(N)cc4)c3)C2)[C@@H]1Sc1ccccc1` (relative stereo) was tested, and the inhibition [1] was “Active” and the Activity [2] was “Active”.

`CCOC(=O)[C@]1(N)[C@@H]2C[C@@H](C[C@H]2c2cccc(Nc3ccc(N)cc3)c2)[C@H]1Sc1ccccc1` (relative stereo) was tested, and the inhibition [1] was “Active” and the Activity [2] was “Active”.
